Activity calls are given as the source filed them.
How the values were obtained:
C2C12 [1] = assay: Induction of osteoblast differentiation in mouse C2C12 cells assessed as increase in ALP promoter activity at 10 uM measured 48 hrs by luciferase reporter gene analysis; type: functional, cell-based
Outline: (§1)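 C2C12 cells seeded and grown 24 h, then transiently transfected (Ca3PO4 or Lipofectamine Plus) with ALP-, OC-, BSP- or OSE-luciferase reporter plus pCMV β-gal to normalise transfection efficiency. Treated at 10 μM. Luciferase read from cell lysates 48 h post-transfection; three independent experiments.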

C2C12 [2] = assay: Induction of osteoblast differentiation in mouse C2C12 cells assessed as increase in osteoclacin promoter activity at 10 uM measured 48 hrs by luciferase reporter gene analysis; type: functional, cell-based; outline: as §1
C2C12 [3] = assay: Induction of osteoblast differentiation in mouse C2C12 cells assessed as increase in of bone sialoprotein promoter activity at 10 uM measured 48 hrs by luciferase reporter gene analysis; type: functional, cell-based; outline: as §1
C2C12 [4] = assay: Induction of osteoblast differentiation in mouse C2C12 cells assessed as increase in OSE promoter activity at 10 uM measured 48 hrs by luciferase reporter gene analysis; type: functional, cell-based; outline: as §1
C2C12 [5] = assay: Induction of osteoblast differentiation in mouse C2C12 cells assessed as increase in ALP promoter activity measured 48 hrs by luciferase reporter gene analysis; type: functional, cell-based
Outline: (§2)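 ALP- or OC-luciferase reporter transfected into C2C12 cells with pCMV β-gal control (Ca3PO4 or Lipofectamine Plus), after 24 h growth post-seeding. Dose-response at 1, 5 and 10 μM. Lysate luciferase activity measured 48 h later; three independent experiments.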

C2C12 [6] = assay: Induction of osteoblast differentiation in mouse C2C12 cells assessed as increase in osteoclacin promoter activity measured 48 hrs by luciferase reporter gene analysis; type: functional, cell-based; outline: as §2
C2C12 [7] = assay: Increase in ALP mRNA expression in mouse C2C12 cells by RT-PCR analysis; type: functional, cell-based
Outline: (§3)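 C2C12 cells (DMEM, 20% FBS, 37 °C, 5% CO2) treated at 1, 5, 10 μM, with BMP2 as comparator. Total RNA extracted with TRIzol. cDNA made from 1 μg RNA using random primers. Semiquantitative RT-PCR for ALP and collagen type 1α with GAPDH reference, 28−30 cycles (94 °C 30 s, primer-specific annealing 30 s, 72 °C 30 s).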

C2C12 [8] = assay: Increase in collagen type 1 alpha mRNA expression in mouse C2C12 cells by RT-PCR analysis; type: functional, cell-based; outline: as §3
C2C12 [9] = assay: Induction of osteogenesis in mouse C2C12 cells assessed as increase in osteoblast differentiation-associated ALP level at 10 uM after 2 days in presence of 5 ng/mL BMP2

Measured: Activity

C=C1C[C@@]23CC[C@@H]4[C@@](C)(CO)CCC[C@@]4(C)[C@@H]2[C@@H](OC(C)=O)C[C@@H]1C3
active: C2C12 [1] | C2C12 [2] | C2C12 [3] | C2C12 [4] | C2C12 [5] Dose-dependent effect | C2C12 [6] Dose-dependent effect | C2C12 [7] Dose-dependent effect | C2C12 [8] Dose-dependent effect | C2C12 [9]

C=C1C[C@@]23CC[C@@H]4[C@@](C)(COC(C)=O)CCC[C@@]4(C)[C@@H]2CC[C@@H]1[C@H]3O
active: C2C12 [1] | C2C12 [2] | C2C12 [3] | C2C12 [4] | C2C12 [5] Dose-dependent effect | C2C12 [6] Dose-dependent effect | C2C12 [7] Dose-dependent effect | C2C12 [8] Dose-dependent effect | C2C12 [9]

C=C1C[C@@]23CC[C@@H]4[C@@](C)(COC(C)=O)CCC[C@@]4(C)[C@@H]2[C@H](O)C[C@@H]1C3
active: C2C12 [1] | C2C12 [2] | C2C12 [3] | C2C12 [4] | C2C12 [5] Dose-dependent effect | C2C12 [6] Dose-dependent effect | C2C12 [7] Dose-dependent effect | C2C12 [8] Dose-dependent effect | C2C12 [9]

C=C1C[C@]23C[C@H]1CC[C@H]2[C@]1(C)CCC[C@](C)(COC(C)=O)[C@H]1C[C@H]3O
active: C2C12 [1] | C2C12 [2] | C2C12 [3] | C2C12 [4] | C2C12 [5] Dose-dependent effect | C2C12 [6] Dose-dependent effect | C2C12 [9]
